A selection: hits, their analogues and other compounds. The true share with any hit is near 1.2%.
PP1 counter – PP1-alpha (human) inhibition in PP5 counter-screen; P62136; purified PP1alpha, OMFP fluorescence; inhibition, % at 6.7 µM; 320,000 compounds, 0.9% hits; AID 2235;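 active = inhibition above the mean inhibition of all tested compounds plus 3 SD, computed separately for each screening campaign, cut at about 15% in these data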
proCasp3 act – activates human procaspase-3 | recombinant procaspase-3 D3A, Ac-DEVD-pNA absorbance 405 nm | activation, % at 8.5 µM | 330,000 compounds, 0.11% hits;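 active = activation above the mean of all tested compounds plus 3 SD, cut at about 21% in these data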;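 also: 0% = DMSO alone and 100% = DMSO wells spiked with extra 5 µM PC-3 D3A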
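Compound: 8.5 µM single point, 0.8% DMSO / Material: Autoprocessing-dead procaspase-3 D3A mutant enzyme / Timing: 1 h preincubation plus 2 h reaction at 25 °C / Medium: Zinc-free HEPES/NaCl buffer with 0.01% Triton X-100 at pH 7.4 / Technique: 405 nm absorbance of p-nitroaniline, reads at 0 and 120 min / Repeats: one well per compound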
procasp7 counter – counter-screen: procaspase-7 (human) activation; P55210; recombinant procaspase-7, Ac-DEVD-pNA absorbance 405 nm; D23A/D198A/D206A triple mutant, cannot self-cleave; scale: DMSO 0, 5 µM enzyme 100; activation, % at 8.5 µM; 330,000 compounds, 0.093% hits; AID 463210;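 active = percent activation above the screen-wide mean plus 3 SD, cut at about 25% in these data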
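Replicates: singlicate. Assay system: Procaspase-7 triple mutant (PC-7 D3A). Signal: 405 nm absorbance of p-nitroaniline. Times: 1 h preincubation, 2 h reaction. Buffer or medium: Zinc-free HEPES pH 7.4 with 300 mM NaCl, 0.01% Triton X-100. Also added: DEVD-pNA substrate. Benchmarks: DMSO wells as 0%, DMSO with 5 µM added PC-7 as 100%.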
PP5 primary – blocks human protein phosphatase 5 activity; purified PP5c, OMFP substrate fluorescence; inhibition, % at 6.7 µM; 320,000 compounds, 0.18% hits;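 active = inhibition above the campaign's mean inhibition across all tested compounds plus 3 SD, cut at about 9.5% in these data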;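 also: 0% = DMSO only and 100% = 100 µM cantharidin control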
Target sequence (P53041 whole entry, looked up): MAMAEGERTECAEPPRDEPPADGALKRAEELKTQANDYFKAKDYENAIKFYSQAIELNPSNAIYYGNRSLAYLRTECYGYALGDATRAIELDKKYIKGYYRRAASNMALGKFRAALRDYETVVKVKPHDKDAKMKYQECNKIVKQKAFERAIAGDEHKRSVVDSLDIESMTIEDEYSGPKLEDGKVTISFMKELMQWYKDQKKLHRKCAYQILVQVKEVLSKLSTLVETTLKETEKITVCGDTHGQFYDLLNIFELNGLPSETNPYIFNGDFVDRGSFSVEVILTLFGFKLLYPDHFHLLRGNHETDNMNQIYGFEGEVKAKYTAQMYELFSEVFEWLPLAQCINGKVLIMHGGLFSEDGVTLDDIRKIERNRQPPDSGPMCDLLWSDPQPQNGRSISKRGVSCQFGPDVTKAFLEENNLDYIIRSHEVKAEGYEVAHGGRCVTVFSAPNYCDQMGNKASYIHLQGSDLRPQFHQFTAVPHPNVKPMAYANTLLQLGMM
PP1 confirm – confirmation of human PP1 phosphatase inhibitors. shares compounds with PP1 counter. purified PP1alpha, OMFP substrate fluorescence. inhibition, % at 6.7 µM. 1,900 compounds, 52% hits;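 active = mean PP1 inhibition above a set limit taken from the earlier primary screen, cut at about 15% in these data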
PP5 counter – counter-screen for PP1 inhibitors: human PP5 phosphatase inhibition | shares compounds with PP1 counter | purified PP5c, OMFP fluorescence | AID 2360 | inhibition, % at 6.7 µM | 1,900 compounds, 4% hits;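 active = mean PP5 inhibition over triplicate wells above about 9.5% taken from the earlier PP1 screen, limit read from the data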
The depositor's hits bear a star; / = no result given.

SMILES	PP1 counter	proCasp3 act	procasp7 counter	PP5 primary	PP1 confirm	PP5 counter
Cc1ccc(C(C(=O)NC2CCCC2)N2CCCCC2)cc1 (stereo unspecified)	-3.4	1.8	0.9	2.5	/	/
CCOC(=O)C1=C(COC(=O)/C=C/c2ccco2)NC(=O)NC1C (stereo unspecified)	-7.0	-4.0	-12.9	0.8	/	/
Cc1cc(C2=NNC(=NC3CC3)SC2)c(C)n1-c1c(C)n(C)n(-c2ccccc2)c1=O	1.0	-2.6	-13.3	0.7	/	/
Cc1ccccc1OCCC(=O)OCC(=O)NC(=O)c1ccccc1	22.5*	4.5	-9.6	2.0	-1.2	-5.5
COc1cc(/C=C2\SC(=N)N(c3ccc(F)cc3)C2=O)ccc1O	26.4*	-9.8	-0.1	4.2	20.1*	-1.0
Cc1ccc(/C=N/N2CCN(Cc3ccc(C)cc3)CC2)cc1	-5.6	6.7	10.5	0.8	/	/
O=C(N/N=C/c1c(O)n(-c2ccccc2Cl)c(=O)c2ccccc12)C1COc2ccccc2O1 (stereo unspecified)	19.1*	-42.2	-36.7	-3.3	22.7*	-3.2
CCCCC(=O)NC(c1ccccc1)c1ccc2cccnc2c1O (stereo unspecified)	21.3*	0.1	-2.3	1.8	12.9	-5.2
COc1ccc(-n2nc(C(=O)O)cc2-c2ccccc2)cc1	26.2*	-4.0	-6.8	0.4	24.4*	-4.7
Cc1cc2ccccn2c1C(C[N+](=O)[O-])c1ccc(N(C)C)cc1 (stereo unspecified)	19.5*	-6.9	-3.0	2.7	4.4	9.8*
O=c1cc(CN2CCCc3ccccc32)nc2sccn12	0.8	-6.4	-5.6	-4.5	/	/
CCCCC[C@H](O)/C=C/[C@@H]1[C@@H](C/C=C\CCCC(=O)OC)[C@@H](O)C[C@H]1O	46.3*	-24.0	-28.6	6.6	43.1*	-1.9
CN1CCN(Cc2c(C(=O)N/N=C/c3cccc(Br)c3)nnn2-c2nonc2N)CC1	-3.8	1.6	5.2	0.5	/	/
Cc1onc(-c2ccccc2)c1C(=O)OCC(=O)N1CCN(c2ccccc2)CC1	-6.9	-7.2	2.4	0.9	/	/
CNC(=O)C1CC(=O)N(c2ccc(OCC(=O)Nc3ccc(OC)cc3)cc2)C1 (stereo unspecified)	-3.4	6.0	7.3	-1.1	/	/
C=CCNC(=O)c1ccc2c(=O)n(CCCN3CCCC3=O)c(=S)[nH]c2c1	-1.6	-0.8	11.8	-1.4	/	/
Cc1cc(C)nc(NS(=O)(=O)c2ccc(NC(=O)Cc3ccccc3F)cc2)n1	4.1	7.9	3.6	-0.5	/	/
COc1ccc(CNC(=O)Cn2cnc3c(NCc4ccccc4)ncnc32)cc1	/	-0.8	8.1	/	/	/
COc1ccc(S(=O)(=O)N2CCOCC2)cc1NC(=O)CCNC(=O)c1ccc([N+](=O)[O-])cc1	-3.6	5.7	5.7	2.8	/	/
Oc1c(C(Nc2ccccn2)c2cccnc2)cc(Cl)c2cccnc12 (stereo unspecified)	21.8*	6.6	-12.6	2.6	18.9*	-3.2
Cc1cccc(NC(=O)Cn2nnc(C(=O)Nc3ccc(F)c(Cl)c3)c2N)c1	19.2*	7.8	2.9	-6.5	-0.9	-3.9
O=[N+]([O-])c1ccc(N2CCCCC2)c(Cl)c1N1CCCCC1	47.4*	11.5	8.9	1.0	-2.3	-3.1
O=C1CC(c2ccccc2)=NN1c1nc(-c2ccccc2)cs1	20.2*	-9.5	-16.9	-1.8	3.8	2.2
COc1ccccc1NC(=O)c1c(Nc2ccccc2F)sc(C(=O)Nc2cccc(Cl)c2)c1N	22.1*	-14.9	-19.0	0.4	2.5	1.9
O=C(Nc1cccc(-c2cn3ccccc3n2)c1)c1cc2ccccc2oc1=O	24.0*	-1.5	-0.9	2.1	27.5*	-3.8
SMILES	PP1 counter	proCasp3 act	procasp7 counter	PP5 primary	PP1 confirm	PP5 counter
COc1ccc(C(=O)N/N=C(\N)c2cc3ccccc3oc2=O)cc1	-2.4	10.0	-6.5	-0.1	/	/
Cc1cccc(C(=O)OCC(=O)N2CCCC2=O)c1[N+](=O)[O-]	-4.5	4.5	6.5	-1.6	/	/
CCc1nnc(NC(=O)CN2CCN(Cc3cccc(OC)c3)CC2)s1	-5.1	4.6	1.5	-2.3	/	/
Cc1csc(NC(=O)CS(=O)(=O)c2ccccc2)n1	-1.7	0.4	5.8	-2.1	/	/
COc1ccc(CCNC(=O)COc2ccc(C)nc2[N+](=O)[O-])cc1OC	-0.3	5.8	0.9	0.3	/	/
O=C(CSCC(=O)N1CCN(c2ccccc2)CC1)Nc1nc(-c2ccc(Cl)s2)cs1	26.7*	-1.1	-8.3	4.1	4.6	0.4
O=C(CSc1nnc(SCc2ccc(Cl)cc2)s1)N/N=C/c1c[nH]c2ccccc12	25.1*	-2.7	-4.3	2.1	31.6*	0.7
C=CCOC(=O)C1=C[C@H](c2csc3ccccc23)C[C@H](OCc2ccc(CO)cc2)O1	21.5*	8.3	-0.9	3.4	4.5	-1.6
C#CCOCCOCCOCCNc1nc(N2CCN(C(=O)CCCCCCCCCCNC(=O)[C@H]([C@@H](C)CC)n3cc(CCCCCN)nn3)CC2)nc(N2CCN(C(=O)CCCCCCCCCCNC(=O)[C@H](CO)n3cc(CCCCCN)nn3)CC2)n1	53.2*	8.9	3.7	4.7	25.6*	-2.1
O=C(O)c1cc(-c2ccccc2)n(-c2ccc(Cl)cc2)n1	23.9*	-8.5	-0.8	-0.3	30.6*	2.5
Cc1cccc(CSc2ccc3nnc(-c4ccccn4)n3n2)c1	18.8*	8.3	2.7	0.4	7.9	-6.5
CCc1ccc(C(C)NC(=O)c2ccc3c(c2)OCO3)cc1 (stereo unspecified)	-3.8	1.4	-2.9	0.0	/	/
COC(=O)c1ccccc1NC(=O)CSc1nc(N)cc(N)n1	-1.3	6.4	14.1	0.2	/	/
O=C(O)CSc1nnc(COc2ccc(Br)cc2)n1-c1ccccc1	30.7*	-0.5	2.7	1.9	2.6	2.0
Cc1ccc(C)c(OCCn2cc(/C=C(/C#N)C(=O)NCC3CCCO3)c3ccccc32)c1 (stereo unspecified)	52.8*	-14.2	2.4	6.3	1.6	-2.5
COc1cccc(/C=N/Nc2ccnc(=O)[nH]2)c1O	5.3	-8.0	-2.3	-1.7	/	/
COc1cnc(-c2ccccn2)nc1Sc1cccc(Cl)c1	32.6*	4.6	-0.7	8.3	50.3*	-1.4
CCN1CCN(Cc2ccc(NC(=O)c3ccc(C)c(NC(=O)C4=NN(c5ccccc5)C(=O)C4)c3)cc2C(F)(F)F)CC1	18.4*	6.3	-3.0	3.3	1.3	-1.7
COc1cccc(/C=N/NC(=O)N/N=C/c2cccc(OC)c2O)c1O	21.5*	2.7	11.2	-0.2	16.0*	-6.6
Cc1cc(NC(c2cccnc2)c2ccc3cccnc3c2O)no1 (stereo unspecified)	-0.5	8.4	0.4	3.6	/	/
NC(=NCCCCCCN=C(N)/N=C(\N)Nc1ccc(Cl)cc1)/N=C(\N)Nc1ccc(Cl)cc1	20.3*	-3.6	3.5	4.8	5.0	-0.1
